# Most compounds without a hit are left out; they make up all but 1.8% or so of the library.
# M4 ag – human M4 muscarinic receptor agonists, primary screen, CHO-K1 cells, Fluo-8 calcium fluorescence. 360,000 compounds, 0.14% hits. activation, % at 3 µM. Muscarinic acetylcholine receptor M4 (Homo sapiens), P08173. AID 624127, 2012. CHO-K1 hM4/Gqi5; vehicle 0%, full acetylcholine response 100%;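 active = activation above the run mean over all test wells plus 3 SD, cut at about 32% in these data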;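 note: peak over basal fluorescence ratio per well then scaled between controls; 0% = DMSO wells and 100% = acetylcholine at EC100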
# Target sequence (P08173 whole entry, looked up): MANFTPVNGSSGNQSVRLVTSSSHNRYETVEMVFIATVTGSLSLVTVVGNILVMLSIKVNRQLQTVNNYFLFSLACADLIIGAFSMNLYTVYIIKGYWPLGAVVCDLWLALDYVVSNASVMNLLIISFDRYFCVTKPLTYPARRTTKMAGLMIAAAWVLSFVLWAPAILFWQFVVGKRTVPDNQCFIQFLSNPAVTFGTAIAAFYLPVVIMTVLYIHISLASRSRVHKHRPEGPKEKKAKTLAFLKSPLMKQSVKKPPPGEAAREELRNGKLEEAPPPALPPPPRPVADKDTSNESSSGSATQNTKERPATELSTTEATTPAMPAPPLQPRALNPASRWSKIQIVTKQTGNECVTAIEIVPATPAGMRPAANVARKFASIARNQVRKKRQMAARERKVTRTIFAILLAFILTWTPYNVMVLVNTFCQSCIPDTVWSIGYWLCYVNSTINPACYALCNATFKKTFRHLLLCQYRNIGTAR
# CHRM5 agonist – human M5 muscarinic receptor agonists, primary screen, CHO-K1 cells, Fluo-8 calcium fluorescence | Muscarinic acetylcholine receptor M5 (Homo sapiens), P08912 | CHO-K1 hM5 cells; 0% DMSO wells, 100% maximal acetylcholine response | activation, % at 3 µM | 360,000 compounds, 0.19% hits | AID 624037, 2012;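 active = activation above the run's mean over test compounds plus 3 SD, cut at about 23% in these data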;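 note: signal is peak over basal fluorescence ratio across the kinetic read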
# CHRM4 antagonist – human M4 muscarinic receptor antagonists, primary screen, CHO cells, Fluo-8 calcium fluorescence; CHO-hM4 cells, ACh EC80; inhibition, % at 3 µM; 360,000 compounds, 0.73% hits; AID 624125, 2012;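 active = inhibition above its plate's cutoff, the mean inhibition of sample wells plus 3 SD, cut at about 27% in these data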;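 note: 0% = acetylcholine EC80 with DMSO and 100% = DMSO without agonist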
# M5 antag – human M5 muscarinic receptor antagonists, primary screen, CHO cells, Fluo-8 calcium fluorescence. Muscarinic acetylcholine receptor M5 (Homo sapiens), P08912. CHO-hM5 cells, ACh EC80. inhibition, % at 3 µM. 360,000 compounds, 0.59% hits. AID 624040, 2012;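 active = inhibition above a per-plate cutoff, the mean of that plate's test compounds plus 3 SD, cut at about 27% in these data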;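 note: 0% = acetylcholine EC80 with DMSO and 100% = DMSO without agonist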
# CHRM5 PAM – human M5 muscarinic receptor positive allosteric modulators, primary screen, CHO-K1 cells, Fluo-8 calcium fluorescence; Muscarinic acetylcholine receptor M5 (Homo sapiens), P08912; CHO-K1 hM5, ACh EC20 PAM; 0% = ACh EC20, 100% = ACh EC100; activation, % at 3 µM; 360,000 compounds, 0.3% hits;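 active = activation above the run cutoff, the mean activation of all test compounds plus 3 SD, cut at about 18% in these data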
#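 Replicates: One well per compound, no replicates | System: Human M5 receptor in CHO-K1 cells | Benchmarks: Low control EC20 acetylcholine (0%), high control EC100 acetylcholine (100%) | Probe or stimulus: Acetylcholine, EC20 level | Times: Fluo-8 loading 80 min at 37 °C plus 30 min room temperature | Signal: Intracellular calcium via Fluo-8 fluorescence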
# M4 PAM – human M4 muscarinic receptor positive allosteric modulators, primary screen, CHO-K1 cells, Fluo-8 calcium fluorescence; 360,000 compounds, 0.4% hits; activation, % at 3 µM; Muscarinic acetylcholine receptor M4 (Homo sapiens), P08173; CHO-K1 hM4/Gqi5, ACh EC20; 0% = ACh EC20, 100% = maximal ACh;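 active = activation above its plate's cutoff, the mean activation of sample wells plus 3 SD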
# * hit, by the source's call.
SMILES,M4 ag,CHRM5 agonist,CHRM4 antagonist,M5 antag,CHRM5 PAM,M4 PAM
CC[N+](CC)(CC#Cc1ccccc1)CC#Cc1ccccc1,0,-22,23,31*,-31,-48
CN(Cc1ccccc1)C1CCN(Cc2ccccc2[N+](=O)[O-])CC1,1,-21,48*,11,-15,-17
Cc1cccc(NC(=O)c2nc[nH]c2C(=O)N[C@H](C)CO)c1,2,1,-9,-5,2,3
CC(=O)Nc1ccc(NC2=C/C(=N/S(=O)(=O)c3cccs3)c3ccccc3C2=O)cc1,15,3,11,28*,-5,-9
Cc1ccccc1C(=O)N/N=C/c1ccc(Sc2ccccn2)o1,2,2,-1,23,24*,4
COc1ccc([C@H]2CC(=O)C=C(c3ccc(C(F)(F)F)c(C(F)(F)F)c3)C2)cc1OC,1,-1,-25,-8,20*,4
O=C(Cc1ccc(Cl)cc1)NCC(=O)N1CCC2(CC1)NCCc1[nH]cnc12,2,0,-16,1,0,8
CN(C)c1ccc(NC(=O)CN2CCC(NC(=O)C3CCCCC3)CC2)cc1,1,-1,-1,-4,6,5
CCn1nnnc1NCc1ccc(N2CCCC2)cc1,1,-10,35*,14,-7,-24
COc1ccc(N2CCN(CC(=O)NC(C)c3ccccc3)CC2)cc1 (configuration not stated),0,-1,-3,4,8,2
COc1ccccc1NC(=O)CN(c1ccccc1)S(=O)(=O)c1ccccc1,2,-2,-18,8,16,-7
O=C1NC[C@H](CCCCN2CCN(Cc3ccccc3)C(=O)C2=O)N(CCC2CCCCC2)C1=O,-1,-3,8,10,-4,-2
CSc1ccc(Cn2c(C)c(C(=O)NCc3cccs3)sc2=O)cc1,8,-2,-11,-1,-10,-1
COc1cc(-c2noc(C3CCCN(C(=O)c4ccccc4)C3)n2)cc(OC)c1OC (configuration not stated),0,7,-11,-22,-1,14*
COC(=O)[C@@]12C[C@@H](CC(=O)N3CCOCC3)C(=O)N(Cc3ccc4c(c3)OCO4)C1=CCC(C)(C)C2,3,1,2,8,0,-5
CSc1ccccc1NC(=O)CSCc1ccc(C)cc1,-2,-3,6,4,3,0
CC1(C(=O)NS(=O)(=O)c2ccc(Br)cc2)CCN1C(=O)CCC1CCCC1 (configuration not stated),0,0,-1,1,0,4
C[C@H](CO)N1C[C@H](C)[C@@H](CN(C)Cc2ccc3cccnc3c2)OCc2cnnn2CCCC1=O,2,-1,-24,-11,8,8
COc1cccc(NC(=O)c2ccc(N3C(=O)C4CCC(C)CC4C3=O)cc2)c1 (configuration not stated),19,-1,-20,29*,-13,-4
COC(=O)[C@]12CCCCC=C1N(CCc1ccc(OC)c(OC)c1)C(=O)[C@H](CC(=O)N1CCOCC1)C2,18,6,0,-3,-3,-8
N#CCCN1CCCc2cc(N=Nc3ccc(C(F)(F)F)cc3)ccc21,1,-3,7,-3,20*,2
